Data set [1] can be described thus: Concentration required to reduce DNA synthesis in primary rabbit kidney cells using [3H-Methyl]-dThd incorporation. It counts as functional. The note with it: Oryctolagus cuniculus, read-out: ID50 (the source's name). The essentials:
(§1)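 Primary rabbit kidney cells with compounds in growth medium at 100, 10, or 1 μg/mL or less. Cell number and incorporation of [3H-methyl]dThd (DNA), [3H-5]Urd (RNA) or [3H2-4,5]leucine (protein) measured. ID50 taken as the dose giving 50% reduction in cell number or in DNA, RNA or protein synthesis.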

Data set [2] is described as follows: Concentration required to reduce RNA synthesis in primary rabbit kidney cells using [3H-5]-Urd incorporation. It counts as functional. The note with it: Oryctolagus cuniculus, read-out: ID50 (the source's name). The essentials:
as §1

The nature of data set [3]: Concentration required to reduce protein synthesis in primary rabbit kidney cells usingi [3H2-4,5]leucine incorporation. It is filed as functional. The note with it: Oryctolagus cuniculus, read-out: ID50 (the source's name). Summed up:
as §1

Data set [4] can be described thus: Dose required to reduce primary rabbit kidney cell growth. It is filed as functional. The note with it: Oryctolagus cuniculus, read-out: ID50 (the source's name). The essentials:
as §1

The test system of data set [5] is HeLa. The data set is described as follows: Antiviral activity was measured against Coxsackie virus B4 in HeLa cells. It counts as functional. The note with it: Homo sapiens. Summed up:
(§2)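 Inhibition of virus-induced cytopathogenicity in cell culture. Compounds were dissolved in growth medium at 100, 10 or 1 μg/mL or less.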

For data set [6], the system named is HeLa. The data set is described as follows: Concentration required for microscopically detectable alteration of the normal cell morphology in HeLa cells. It counts as functional. The note with it: Homo sapiens. Summed up: (§3)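 Host-cell morphology inspected microscopically for detectable alteration, with compounds in growth medium at up to 200 or 400 μg/mL.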

The test system of data set [7] is Mus musculus. In words: Efficacy expressed as number of surviving mice infected with herpetic encephalitis at dose of 0 mg/kg. It counts as functional.
In data set [8] the test system is Mus musculus. In words: Efficacy expressed as number of surviving mice infected with herpetic encephalitis at dose of 150 mg/kg. It is filed as functional. The essentials:
(§4)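 Young mice (10 g) were inoculated intracerebrally with 0.03 mL of herpes simplex virus suspension containing ca. 4 CCID50. Compound was given at 75 or 150 mg/kg per day as two daily intraperitoneal injections for 4 days. Read-out was the number of surviving mice.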

The species entered for data set [9] is Mus musculus. In words: Efficacy expressed as number of surviving mice infected with herpetic encephalitis at dose of 75 mg.kg. It counts as functional. Summed up: as §4
In data set [10] the test system is Mus musculus. In words: Toxicity of compound against mice was determined at a concentration of 100 mg/kg. It is filed as organism-based. The note with it: in vivo. Details: dose 100 mg/kg. Summed up: (§5)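 Swiss mice (20-24 g) received a single intraperitoneal dose of 100-2,000 mg/kg. Compound was suspended in distilled water containing 0.2 g Tween 80 and 0.2 g (carboxymethyl)cellulose per 100 mL. Mice were followed for 14 days for acute toxicity.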

The subject of data set [11] is Mus musculus. The data set is described as follows: Toxicity of compound against mice was determined at a concentration of 1200 mg/kg. It is filed as organism-based. On the set-up: dose 1200 mg/kg. The settings on record: in vivo. Summed up:
as §5

The subject of data set [12] is Mus musculus. In words: Toxicity of compound against mice was determined at a concentration of 2000 mg/kg. It is filed as organism-based. On the set-up: dose 2000 mg/kg. The settings on record: in vivo. The essentials: as §5
In data set [13] the test system is Mus musculus. In words: Toxicity of compound against mice was determined at a concentration of 250 mg/kg. It is filed as organism-based. On the set-up: dose 250 mg/kg. The settings on record: in vivo. The essentials:
as §5

In data set [14] the test system is Mus musculus. The data set is described as follows: Toxicity of compound against mice was determined at a concentration of 750 mg/kg. The settings on record: in vivo. On the set-up: dose 750 mg/kg. It counts as organism-based. Summed up:
as §5

Data set [15] is described as follows: Antiviral activity was measured against Vesicular stomatitis virus in rabbit kidney cells. It counts as functional. The note with it: Oryctolagus cuniculus. Summed up:
as §2

The nature of data set [16]: Concentration required for microscopically detectable alteration of the normal cell morphology in PRK cells. It is filed as functional. The settings on record: Oryctolagus cuniculus. The essentials: as §3
Data set [17] can be described thus: Antiviral activity was measured against Herpes simplex virus (HSV-1 KOS) in rabbit kidney cells. It counts as functional. The note with it: Oryctolagus cuniculus. The essentials:
as §2

Data set [18] is described as follows: Antiviral activity was measured against Herpes simplex virus (HSV-2 G) in rabbit kidney cells. It counts as functional. The settings on record: Oryctolagus cuniculus. Summed up: (§6)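 Inhibition of virus-induced cytopathogenicity scored in cell culture monolayers. Test compounds dissolved in growth medium at 100, 10, or 1 μg/mL or less.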
Data set [19] is described as follows: Antiviral activity was measured against Vaccinia virus in rabbit kidney cells. It counts as functional. The note with it: Oryctolagus cuniculus. Summed up:
as §2

Data set [20] can be described thus: Number of living cells on the proliferation of mouse myeloma cells SP2 was measured at concentration 100 ug/mL at 48 hr. It counts as functional. Summed up: (§7)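 Mouse myeloma SP2 cells seeded at 123 × 10^3 cells and exposed to compound at 1, 10 or 100 μg/mL in growth medium. Living cells counted at 0, 48 and 96 h alongside untreated controls.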
Data set [21] in a line: Number of living cells on the proliferation of mouse myeloma cells SP2 was measured at concentration 100 ug/mL at 96 h. It counts as functional. The essentials:
as §7

The subject of data set [22] is Vero. The data set is described as follows: Antiviral activity was measured against Coxsackie virus B4 in african green monkey kidney (Vero B) cells. It is filed as functional. The note with it: Chlorocebus sabaeus. Summed up:
as §6

For data set [23], the system named is Vero. In words: Antiviral activity was measured against Parainfluenza virus-3 in african green monkey kidney (Vero B) cells. It is filed as functional. The settings on record: Chlorocebus sabaeus. Summed up:
as §6

For data set [24], the system named is Vero. In words: Antiviral activity was measured against Reo virus-1 in african green monkey kidney (Vero B) cells. The settings on record: Chlorocebus sabaeus. It counts as functional. Summed up:
as §6

For data set [25], the system named is Vero. The data set is described as follows: Antiviral activity was measured against forest virus in african green monkey kidney (Vero B) cells. The note with it: Chlorocebus sabaeus. It is filed as functional. Summed up:
as §6

In data set [26] the test system is Vero. The data set is described as follows: Antiviral activity was measured against Sindbis virus in african green monkey kidney (Vero B) cells. It counts as functional. The settings on record: Chlorocebus sabaeus. Summed up:
as §6

Data set [27] deals with WI-38. The data set is described as follows: Concentration required for microscopically detectable alteration of the normal cell morphology in Wi-38 cells. It counts as functional. The settings on record: Homo sapiens. Summed up: as §3
Data set [28] deals with WI-38. The data set is described as follows: Antiviral activity was measured against Rhino virus-1A in human diploid (WI-38) cells. It is filed as functional. The essentials: as §6
Data set [29] deals with WI-38. In words: Antiviral activity was measured against Rhino virus-9 in human diploid (WI-38) cells. It is filed as functional. The essentials: as §6
Data set [30] deals with Vero. The data set is described as follows: Concentration required for microscopically detectable alteration of the normal cell morphology in Vero B cells. It counts as functional. The note with it: Chlorocebus sabaeus. Summed up: as §3

Converted amounts (≈) assume the structure as drawn.

`Nc1ccn([C@@H]2O[C@H](CO)[C@@H](O)[C@@H]2O)c(=O)n1` [CYTARABINE]: the IC50 in data set [1] is 0.05 µg/mL (≈ 0.206 µM); in [2], 0.03 µg/mL (≈ 0.123 µM); in data set [3] it was greater than 200 µg/mL; in data set [4], 0.04 µg/mL (≈ 0.164 µM).
As to `Nc1ccn([C@@H]2O[C@H](CO)[C@H](O)[C@H]2O)c(=O)n1`, the MCC in [5] was greater than 100 µg/mL; in data set [6], 200 µg/mL; in data set [15], greater than 100 µg/mL; in data set [16], greater than 200 µg/mL; in data set [17], 20 µg/mL; in data set [18], 20 µg/mL. For the same compound, the MCC in data set [19] is 20 µg/mL; in data set [22] it was greater than 100 µg/mL; in data set [23] it was greater than 100 µg/mL; in data set [24] it was greater than 100 µg/mL; in data set [25], greater than 200 µg/mL; in [26], greater than 40 µg/mL. Moreover, the MCC in data set [27] was 400 µg/mL; in data set [28] it was greater than 400 µg/mL; in data set [29], greater than 400 µg/mL; in [30], greater than 200 µg/mL. Also, the Efficacy turned out to be 0 mg/kg in data set [7], 2 mg/kg in [8] and 1 mg/kg in data set [9]. Further, the “No. of dead mice” value in [10] came out at 0; in [11], 0; in [12], 1; in data set [13] it was 0; in data set [14], 0. For the same compound, the IC50 was 84 µg/mL (≈ 345 µM) in [1], 60 µg/mL (≈ 247 µM) in [2] and 72 µg/mL (≈ 296 µM) in [4]. The “No. of living cells” value came out at 0.056 in data set [20] and 0 in [21].
Turning to `NC(=O)c1ncn([C@H]2O[C@H](CO)[C@H](O)[C@H]2O)c1N`, the MCC in data set [5] is greater than 400 µg/mL; in [6] it was greater than 400 µg/mL; in data set [16] it was greater than 400 µg/mL; in data set [17], greater than 400 µg/mL; in [18], greater than 400 µg/mL; in data set [22], greater than 300 µg/mL. Also, the MCC in data set [23], in data set [24], in data set [25], in data set [26], in data set [27] and in data set [28] was greater than 400 µg/mL in each case. For the same compound, the MCC in data set [29] and in data set [30] was greater than 400 µg/mL each time.
In the case of `Nc1nc(O)c2c(n1)[nH]c[n+]2C1O[C@H](CO)[C@H](O)[C@H]1O` (stereo partly drawn), the MCC in data set [5] was greater than 400 µg/mL; in [6], greater than 400 µg/mL; in data set [16], greater than 400 µg/mL; in data set [17], greater than 400 µg/mL; in data set [18], greater than 400 µg/mL; in data set [22], greater than 200 µg/mL. The MCC in [23] was greater than 200 µg/mL; in [24], greater than 200 µg/mL; in data set [25], greater than 200 µg/mL; in [26], greater than 200 µg/mL; in data set [27] it was greater than 400 µg/mL; in data set [28], greater than 200 µg/mL. Moreover, the MCC in data set [29] was greater than 200 µg/mL; in data set [30], 400 µg/mL.
With `Nc1nc2c(ncn2[C@@H]2O[C@H](CO)[C@H](O)[C@H]2O)c(=O)[nH]1`, the No. of dead mice in [10] worked out at 2; in data set [13] it was 5; in data set [14], 8.
For the compound `Cc1cn([C@@H]2O[C@H](CO)[C@@H](O)[C@H]2O)c(=O)[nH]c1=O`, the MCC in data set [5], in data set [6], in data set [16], in data set [17], in data set [18] and in [22] was greater than 400 µg/mL in each case. The MCC in data set [23], in data set [24], in data set [25], in data set [26], in data set [27] and in [28] was greater than 400 µg/mL each time. The MCC in data set [29] and in [30] was greater than 400 µg/mL throughout.
